Assay outcomes deposited in PubChem by The Scripps Research Institute Molecular Screening Center.
In the library only some 1.4% were active in any assay of this set; here they are far more common.
TDP2 inh: human TDP2 enzyme inhibitors, primary screen, biochemical, epi absorbance, recombinant enzyme; 370,000 compounds, 0.34% hits; inhibition, % at 12.8 µM; T5PNP hydrolysis, p-nitrophenol absorbance 415 nm; Tyrosyl-DNA phosphodiesterase 2 (Homo sapiens), O95551;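 active = inhibition above the mean of all tested compounds plus 3 SD, set per campaign, cut at about 25% in these data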;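 note: 0% = DMSO with enzyme and 100% = buffer with substrate but no TDP2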
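Test system: human TDP2 enzyme; Input: 120 nM TDP2 per well; Buffer or medium: Mg2+-containing Tris-HCl buffer, pH 7.5; Reagent: 5 mM T5PNP; Dosing: 12.8 µM single point, 1% DMSO; Incubation: reaction 2 h, 37 °C; Detection: p-Nitrophenol epi absorbance; Read-out: % inhibition relative to enzyme-containing and enzyme-free wells; Replicates: single well per compound.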
PAD4 FP inh: human PAD4 inhibitors, primary screen, biochemical, fluorescence polarization, 1536-well format | 330,000 compounds, 0.41% hits | inhibition, % at 6.36 µM | recombinant PAD4, RCA probe fluorescence polarization | AID 485272, 2010;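 active = percent inhibition above a cutoff equal to the mean of all tested compounds plus 3 SD, cut at about 15% in these data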;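 note: 0% = PAD4 with RCA probe and DMSO and 100% = probe without PAD4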
Target sequence (Q9UM07 whole entry, looked up): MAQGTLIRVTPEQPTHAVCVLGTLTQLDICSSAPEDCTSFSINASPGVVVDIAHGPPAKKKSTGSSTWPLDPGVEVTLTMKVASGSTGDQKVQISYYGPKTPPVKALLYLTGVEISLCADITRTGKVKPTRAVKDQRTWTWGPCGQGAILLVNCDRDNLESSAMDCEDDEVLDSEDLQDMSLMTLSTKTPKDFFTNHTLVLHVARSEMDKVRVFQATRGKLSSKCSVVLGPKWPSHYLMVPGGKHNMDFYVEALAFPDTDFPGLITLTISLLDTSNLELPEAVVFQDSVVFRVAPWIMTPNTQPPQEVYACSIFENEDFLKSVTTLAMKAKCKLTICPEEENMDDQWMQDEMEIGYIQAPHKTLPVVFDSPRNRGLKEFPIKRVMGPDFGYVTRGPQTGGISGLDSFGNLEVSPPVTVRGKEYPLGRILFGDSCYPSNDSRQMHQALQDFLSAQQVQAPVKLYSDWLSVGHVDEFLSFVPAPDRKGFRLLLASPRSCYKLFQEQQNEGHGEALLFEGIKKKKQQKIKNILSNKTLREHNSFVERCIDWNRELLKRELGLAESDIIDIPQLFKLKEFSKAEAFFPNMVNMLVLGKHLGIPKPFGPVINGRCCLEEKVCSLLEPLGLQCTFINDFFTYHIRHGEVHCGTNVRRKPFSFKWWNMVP
CTSL1 counter: Fasciola hepatica cathepsin L1 inhibitors, primary screen, counter-screen for PFM18AAP inhibitor project, biochemical, QFRET, fluorogenic peptide substrate | AID 1906, 2009 | 300,000 compounds, 0.49% hits | inhibition, % at 5.96 µM | recombinant F. hepatica cathepsin L1, Z-Leu-Arg-MCA fluorescence;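 active = inhibition above the mean of all tested compounds plus 3 SD, set per screening campaign, cut at about 17% in these data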;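 note: 0% = plate median of test compound wells and 100% = 1 µM Z-Phe-Ala-diazomethylketone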
GSTO1 counter: inhibitors of recombinant GSTO1, primary screen, counter-screen for RBBP9 inhibitor project, biochemical, fluorescence polarization; inhibition, % at 5.96 µM; activity-based probe fluorescence polarization; Glutathione S-transferase omega-1 (Homo sapiens), P78417; 300,000 compounds, 1.1% hits; AID 1974, 2009;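 active = inhibition above the campaign mean inhibition plus 3 SD, cut at about 35% in these data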;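 note: 0% = GSTO1-1 with DMSO and 100% = wells lacking GSTO1-1 enzyme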
PAD4 confirm: human PAD4 inhibitors, confirmation, biochemical, fluorescence polarization; shares compounds with PAD4 FP inh; recombinant PAD4, RCA probe fluorescence polarization; inhibition, % at 6.36 µM; 1,200 compounds, 28% hits;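 active = mean inhibition across replicates above the hit cutoff set by the earlier primary screen, cut at about 15% in these data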;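 note: inhibitors block active-site labeling by the probe so polarization falls; 0% = PAD4 with probe and DMSO and 100% = probe without PAD4 enzyme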
Numbers without * were called inactive; nt = no result given.

SMILES | TDP2 inh | PAD4 FP inh | CTSL1 counter | GSTO1 counter | PAD4 confirm
CN1CCN(c2nc3nonc3nc2N2CCN(C)CC2)CC1 | -7 | 21* | 3 | 12 | 6
Cn1cccc1/C=C1\SC(=S)N(NC(=O)c2ccccc2Cl)C1=O | -6 | 18* | 3 | 0 | 2
CCOC(=O)N1C(=O)C[C@](Sc2ccc(OC)cc2)(C(=O)N(C)C)[C@H]1c1ccc(OC)cc1 | 1 | nt | nt | nt | nt
CC(=O)N1CCc2cc(S(=O)(=O)CCC(=O)NCc3cccs3)ccc21 | 4 | 6 | -1 | 0 | nt
CC(=O)N(c1ccc(Cl)cc1)c1cn(C(C)=O)c2ccccc12 | 8 | 0 | -7 | -2 | nt
Nn1c(SCc2ccc([N+](=O)[O-])cc2)nnc1-c1n[nH]c2c1CCC2 | -2 | nt | nt | nt | nt
C/C(=N/NC(=O)Cc1cccs1)c1cccc([N+](=O)[O-])c1 | 0 | nt | nt | nt | nt
Nc1ccc(N2CCN(CCCCN3C(=O)C4CCCN4C3=O)CC2)cc1 (stereo unspecified) | 15 | 65* | 1 | 10 | 8
Cc1c(NC(=O)C2CCCN(S(=O)(=O)c3ccc(Cl)s3)C2)c(=O)n(-c2ccccc2)n1C (stereo unspecified) | -4 | nt | nt | nt | nt
NS(=O)(=O)c1ccc(NC(=S)NCc2ccccc2Cl)cc1 | -2 | -1 | -3 | -2 | nt
COC(=O)C1CN(Cc2ccc(OC)cc2)CCS(=O)(=O)N1Cc1ccc(C)cc1 (stereo unspecified) | 6 | nt | nt | nt | nt
CC(=O)Nc1sc2c(c1-c1nc3ccccc3s1)CCCN(C(C)C)C2 | -1 | nt | nt | nt | nt
CCOC(=O)c1cc(C)sc1NC(=O)CSC1=NCCS1 | -3 | 15* | 4 | 1 | 19*
CCOC(=O)Cc1nc(N2CCN(CCN)CC2)c2c(C)c(C(=O)OCC)sc2n1 | -2 | nt | nt | nt | nt
COc1cc2c(c(OC)c1OC)C(=O)CO2 | 0 | nt | nt | nt | nt
O=C(O)c1cccc(S(=O)(=O)Nc2ccc3oc(=O)sc3c2)c1 | -3 | 36* | 1 | 16 | 13
CC(=O)O[C@H]1C(=O)[C@@]2(C)[C@H]([C@H](OC(=O)c3ccccc3)[C@]3(O)C[C@H](OC(=O)[C@H](O)C(NC(=O)c4ccccc4)c4ccccc4)C(C)=C1C3(C)C)[C@]1(OC(C)=O)CO[C@@H]1C[C@@H]2O (stereo partly specified) | 1 | -1 | 9 | 2 | nt
Cc1ccc(C2=NN=C(NC(=O)CSc3nnc4c5ccccc5n(C)c4n3)SC2)cc1 | nt | 23* | 10 | 0 | 37*
COC(=O)c1ccccc1NC(=O)CSc1nc(O)c(-c2ccccc2)c(=O)[nH]1 | 10 | 17* | 0 | 2 | 17*
Cn1nnnc1Sc1ncnc2scc(-c3cc4ccccc4o3)c12 | 3 | 16* | nt | nt | 13
C=CCN1C(=O)[C@@H](CC(=O)NCCCN2CCCC2=O)[C@]2(C(=O)OCC)CCCCC/C=C/12 | -4 | nt | nt | nt | nt
CCn1c2ccccc2c2cc(/C(C)=N/O)ccc21 | 6 | 16* | 1 | 6 | 0
COc1ccc(CC(=O)OCc2csc(CC(=O)Nc3ccc(C)cc3)n2)cc1 | -6 | -2 | nt | nt | nt
Cn1ncc2nc[nH]c(=O)c21 | -1 | 19* | 0 | 4 | 6
COc1ccc2nc(-n3c(C)ccc3C)sc2c1 | 0 | 1 | -5 | 20 | nt
SMILES | TDP2 inh | PAD4 FP inh | CTSL1 counter | GSTO1 counter | PAD4 confirm
O=C(N/N=C/c1ccc2cccc(OCc3ccccc3)c2n1)c1ccc(Cl)cc1 | -10 | -6 | 7 | 3 | nt
Cc1cccc(-n2c(N)c(C(=O)NCCN3CCOCC3)c3nc4ccccc4nc32)c1 | -2 | 17* | 3 | 37* | -11
O=C(NC1=N[C@@]2(C=C3CCCCC3n3c(=O)n(-c4ccccc4)c(=O)n32)CN1Cc1ccccc1)c1ccccc1 (stereo partly specified) | 2 | nt | nt | nt | nt
COc1ccc(/C(C)=N\NC(=O)c2ccco2)cc1 | 4 | nt | nt | nt | nt
O=C(O)CCCC(=O)NCc1c(Cl)cccc1Sc1ccc(Cl)cc1 | 0 | -2 | -2 | 11 | nt
Cc1ccc(C2=NN=C(NC(=O)CSc3nc(C)cc(C)n3)SC2)cc1 | -1 | 71* | 4 | 2 | 68*
COc1ccc2[nH]c3c(=O)n(CCc4ccccc4)cnc3c2c1 | 8 | -3 | 3 | 7 | nt
O=C(COC(=O)c1cc(-c2cccc3ccccc23)nc2ccccc12)NC1CCS(=O)(=O)C1 (stereo unspecified) | -3 | 65* | -26 | 10 | 24*
COc1cc(SC#N)ccc1N=Cc1c(C)[nH]n(-c2ccc(Cl)cc2)c1=O | 1 | 30* | 3 | -14 | 37*
CCc1nnc(N/N=C/c2c(C)[nH]c3ccccc23)n1N | 59* | 30* | 3 | 52* | 7
Cc1onc(-c2ccccc2)c1-c1ccnn1C(=O)NC(C)C | -1 | 2 | -1 | 7 | nt
CCN(Cc1cn(Cc2ccccc2)nn1)S(=O)(=O)c1ccc(F)cc1Br | 4 | nt | nt | nt | nt
CCCN1CCN(CCCNC(=O)C2CCN(c3nnc(-n4c(C)ccc4C)s3)CC2)CC1 | 21 | 18* | 0 | -2 | -1
O=c1oc2ccccc2cc1-c1csc(Cc2nc(-c3ccc(Cl)cc3)cs2)n1 | -3 | 0 | -2 | 1 | nt
O=C(CCNS(=O)(=O)c1cccc(C(F)(F)F)c1)NCc1ccco1 | 5 | 27* | nt | nt | -1
Cc1ccc(-n2c(SCC(=O)Nc3cccc4ccccc34)nnc2-c2ccccc2)cc1 | 3 | nt | nt | nt | nt
COc1cc(NC2c3ccccc3C(=O)N2Cc2ccccc2Cl)cc(OC)c1 (stereo unspecified) | -1 | 58* | -3 | 2 | 16*
CC(C)CN1C(=O)[C@]2(CC(=O)N(C)C2c2ccccc2)c2cc(-n3cc(CCc4ccccc4)nn3)ccc21 (stereo partly specified) | -3 | nt | nt | nt | nt
Nc1nonc1-n1nnc(C(=O)N/N=C/c2cccnc2)c1CSC1=NCCS1 | -4 | 35* | -6 | -17 | 10
COC(=O)NCc1ccc(Cl)c(Cl)c1 | -10 | 0 | 2 | -1 | nt
Cc1ccc(CS(=O)(=O)c2ncc(Cl)c(C(=O)Nc3nnc(C(C)C)s3)n2)cc1 | 1 | 95* | 1 | -8 | 2
CN(C(=O)c1ccc(NC(=O)Cc2cccc([N+](=O)[O-])c2)cc1)C1CC1 | -1 | 35* | nt | nt | 4
N#CCCN(C(=O)Cn1nc(C(=O)O)c2ccccc2c1=O)c1ccccc1 | 4 | 103* | -2 | 5 | 0
Cc1ccc(S(=O)(=O)/N=C2\C=C(Nc3ccc(O)cc3)C(=O)c3ccccc32)cc1 | nt | 55* | nt | nt | 54*
Cc1cc(=O)oc2c(CN3CCC(C)CC3)c(O)c(Cl)cc12 | 4 | 33* | 6 | 19 | 21*
